Numbering of substitutions follows the chain as printed. Converted amounts (≈) assume the structure as drawn. The source made the active and inactive calls. No cut-off for these calls is given here. Some results are limits rather than exact numbers.

Experiment [1] concerns the target T1, Penicillin-binding protein 2x (Streptococcus pneumoniae serotype 4 (strain ATCC BAA-334 / TIGR4)) (UniProt P14677).
T1 sequence (whole entry): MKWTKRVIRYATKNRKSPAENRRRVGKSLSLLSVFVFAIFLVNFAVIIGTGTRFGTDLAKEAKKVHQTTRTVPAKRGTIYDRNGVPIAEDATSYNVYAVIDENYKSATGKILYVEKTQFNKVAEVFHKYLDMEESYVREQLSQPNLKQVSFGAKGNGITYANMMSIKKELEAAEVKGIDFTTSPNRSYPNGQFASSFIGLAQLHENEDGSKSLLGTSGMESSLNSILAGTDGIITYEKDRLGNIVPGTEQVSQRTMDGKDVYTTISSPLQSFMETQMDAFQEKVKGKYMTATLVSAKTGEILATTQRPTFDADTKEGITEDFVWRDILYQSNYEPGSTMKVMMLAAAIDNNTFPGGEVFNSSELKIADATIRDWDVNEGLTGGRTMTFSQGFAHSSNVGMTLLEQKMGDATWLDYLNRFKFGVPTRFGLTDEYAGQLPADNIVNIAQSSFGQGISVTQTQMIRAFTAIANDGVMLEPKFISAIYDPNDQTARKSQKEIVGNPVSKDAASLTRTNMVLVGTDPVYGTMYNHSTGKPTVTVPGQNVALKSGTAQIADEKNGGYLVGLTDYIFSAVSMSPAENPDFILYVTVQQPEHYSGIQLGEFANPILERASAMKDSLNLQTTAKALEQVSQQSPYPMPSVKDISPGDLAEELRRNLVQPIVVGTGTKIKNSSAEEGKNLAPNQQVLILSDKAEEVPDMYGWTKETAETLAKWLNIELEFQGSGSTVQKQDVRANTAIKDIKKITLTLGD
The experiment in a line: Inhibition of penicillin-resistant Streptococcus pneumoniae 5204 PBP2X assessed as residual activity at 200 uM preincubated for 1 hr before addition of substrate (R)-[2-(benzoylamino)propionylsulfanyl]acetic acid.

For experiment [2], the target named is Penicillin-binding protein 2x (Streptococcus pneumoniae serotype 4 (strain ATCC BAA-334 / TIGR4), UniProt P14677). The experiment in a line: (§1) Inhibition of penicillin-resistant Streptococcus pneumoniae 5204 PBP2X preincubated for 4 hrs before addition of substrate (R)-[2-(benzoylamino)propionylsulfanyl]acetic acid. A digest of the protocol:
(§2)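 0.6 μM 5204-PBP2x preincubated 4 h at 25 °C with inhibitor in 10 mM sodium phosphate pH 7.0, 70 mM D-alanine, 0.01 mg/mL BSA, 1% DMF, 0.01% Triton X-100. Assays were run in triplicate, and IC50 was fitted from residual activity versus decreasing inhibitor concentrations.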

Experiment [3] has as its target T2, Penicillin-binding protein 2X (Streptococcus pneumoniae R6, UniProt P59676).
T2 sequence (P59676 whole entry): T1 sequence (whole entry) with T385M
The experiment in a line: (§3) Inhibition of penicillin-sensitive Streptococcus pneumoniae R6 PBP2X preincubated for 1 hr before addition of substrate (R)-[2-(benzoylamino)propionylsulfanyl]acetic acid. A digest of the protocol: (§4)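 Compounds taken from 100 mM DMF stocks (1% DMF final) and preincubated with 0.09 μM R6-PBP2x in 10 mM sodium phosphate pH 7.0 with 0.01 mg/mL BSA, 60 min, 25 °C. Spontaneous hydrolysis without enzyme measured. Triplicates. IC50 fitted from residual activity versus decreasing inhibitor concentration, with 0.01% Triton X-100.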

The target in experiment [4] is T1, Penicillin-binding protein 2x (Streptococcus pneumoniae serotype 4 (strain ATCC BAA-334 / TIGR4)). The experiment in a line: Inhibition of penicillin-resistant Streptococcus pneumoniae 5204 PBP2X. The procedure, abridged: as §2
Experiment [5] in a line: Inhibition of Streptococcus pneumoniae PBP1B after 60 mins by SDS-PAGE. The procedure, abridged:
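Test compounds incubated with 0.7 μM PBP1b in 10 mM sodium phosphate pH 7.0 for 60 min at 30 °C. Remaining active enzyme counter-labeled with 10 μM fluorescein-labeled ampicillin for 20 min. Reaction stopped, proteins separated by SDS-PAGE and read by fluorescence imaging with background subtracted.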

The target in experiment [6] is T1, Penicillin-binding protein 2x (Streptococcus pneumoniae serotype 4 (strain ATCC BAA-334 / TIGR4)). As to the kind of experiment: Inhibition of penicillin-resistant Streptococcus pneumoniae 5204 PBP2X assessed as residual activity at 100 uM preincubated for 1 hr before addition of substrate (R)-[2-(benzoylamino)propionylsulfanyl]acetic acid.
Experiment [7] shares this target. Described as §1. A digest of the protocol: as §2
The target of experiment [8] is T3, Penicillin-binding protein 2X (Streptococcus pneumoniae R6) (UniProt P59676).
T3 sequence (whole entry): T1 sequence (whole entry) with T385M
The experiment is described as §3. A digest of the protocol:
as §4

Experiment [9] concerns Streptococcus pneumoniae. The experiment in a line: Antibacterial activity against penicillin-resistant Streptococcus pneumoniae SP328. It counts as functional.
In experiment [10] the test system is Streptococcus pneumoniae. The experiment in a line: Antibacterial activity against penicillin-resistant Streptococcus pneumoniae 5259. Format: functional.

One may read the IC50 as the concentration that gives 50% inhibition. Take `Cc1ccc(Nc2nnc(CSc3ccc(Cl)cc3)s2)c(S(=O)(=O)O)c1`: in experiment [1], the Activity worked out at 54%. Besides, the IC50 was 219 µM in experiment [2], above 1000 µM in [3] and “Not Active” in experiment [5]. In addition, in experiment [4], the outcome was Active.

Regarding `O=C(Nc1cccc(C(F)(F)F)c1)Nc1c(Oc2ccc(Cl)c(Cl)c2)ccc(Cl)c1S(=O)(=O)O`, the IC50 in experiment [2] is 72 µM; in experiment [3], 255 µM; in experiment [5] (read-out: IC50), 88 µM. Moreover, in experiment [4], the outcome was Active. In experiment [6], the Activity came out at 50%.

As usually defined, the MIC is the least concentration at which growth counts as inhibited. Read a low MIC as greater potency. For `CC1(C)S[C@@H]2[C@H](NC(=O)Cc3ccccc3)C(=O)N2[C@H]1C(=O)O` [PENICILLIN G], the outcome in [7] and in experiment [8] was Active. The MIC in the experiment with Streptococcus pneumoniae [9] was 4 µg/mL (≈ 12 µM); against Streptococcus pneumoniae [10] it was 0.19 µg/mL (≈ 0.568 µM).

As to `Cc1cc(Cl)ccc1NC(=O)Nc1c(Oc2ccc(Cl)cc2)ccc(Cl)c1S(=O)(=O)O`, the IC50 stood at 71 µM in experiment [2], 336 µM in experiment [3] and 259 µM in [5] (read-out: IC50). In experiment [4], the outcome was Active. Besides, the Activity in experiment [6] stood at 50%.

Turning to `Cc1cc(SCC2=C(C(=O)[O-])N3C[C@@H](NC(=O)CSc4c(Cl)cc(/C=C/C(=O)NCC(=O)[O-])cc4Cl)[C@H]3SC2)cc(C)[n+]1CCC[N+]1(C)CCOCC1`, the result in experiment [7] and in experiment [8] was Active.

Consider `C[C@@H](O)[C@H]1C(=O)N2C(C(=O)O)=C(SC3CN(C4=NCCS4)C3)[C@H](C)[C@H]12`, for which the result in experiment [7] and in experiment [8] was Active.

The record behind these values is ChEMBL document CHEMBL1155224, “Discovery of new inhibitors of resistant Streptococcus pneumoniae penicillin binding protein (PBP) 2x by structure-based virtual screening” (J Med Chem, 2009).
